This is a sample that favours compounds with a hit; in the whole collection about 2.3% have one here.
OXTR potentiator – potentiates the human oxytocin receptor response; CHO-OTR cells, Fluo-8 calcium fluorescence, potentiator mode; 0% = oxytocin EC15, 100% = EC100; activation, % at 3 µM; 320,000 tested, 0.061% active; AID 2445;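 active = activation above that plate's cutoff, the mean activation of tested compounds plus 3 SD, cut at about 6.6% in these data, passing the limit was not always enough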;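 note: 100% uses oxytocin at 75 nM as the full agonist control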
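Assay system: CHO cell line stably expressing human OTR. Reagent: EC15 oxytocin agonist. Dosing: single dose, 3.0 µM nominal final compound concentration. Timing: compound 6 min at room temperature before oxytocin, 100 s read. Signal: kinetic Fluo-8 calcium fluorescence. Controls: oxytocin EC15 low and EC100 high.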
OXTR ag – agonists of human oxytocin receptor | P30559 | 320,000 tested, 0.32% active | activation, % at 3 µM | CHO-OTR cells, Fluo-8 calcium fluorescence; normalized: DMSO 0%, oxytocin 100%;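 active = activation above the mean of all tested compounds plus 3 SD, cutoff set per screening run, cut at about 20% in these data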;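 note: peak over basal fluorescence ratio from a 100 s FLIPR kinetic read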
TAAR1 antagonist – human TAAR1 antagonism; 360,000 tested, 1.5% active; inhibition, % at 3 µM; CHO RD-HGA16 TAAR1, Fluo-8 calcium fluorescence, antagonist;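 active = inhibition above a per-plate cutoff, the mean inhibition of test compounds on that plate plus 3 SD, cut at about 49% in these data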;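 note: 0% = DMSO plus EC80 beta-PEA response and 100% = DMSO alone without agonist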
Target sequence (Q96RJ0 whole entry, looked up): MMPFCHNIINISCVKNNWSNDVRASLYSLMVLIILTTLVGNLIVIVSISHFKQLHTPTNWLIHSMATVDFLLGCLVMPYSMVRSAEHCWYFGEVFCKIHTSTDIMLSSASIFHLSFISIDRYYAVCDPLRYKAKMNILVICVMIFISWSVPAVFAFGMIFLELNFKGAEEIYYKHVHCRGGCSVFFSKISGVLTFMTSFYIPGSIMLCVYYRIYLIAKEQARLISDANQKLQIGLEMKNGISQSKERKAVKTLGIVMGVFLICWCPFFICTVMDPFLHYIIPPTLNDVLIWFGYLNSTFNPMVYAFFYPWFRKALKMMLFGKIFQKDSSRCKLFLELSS
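Test system – hTAAR1-expressing CHO RD-HGA16 cells, Gα16-coupled · Also added – β-PEA at EC80 concentration, post-compound challenge · Compound – 3 µM, single point · Incubation – dye loading 75 min at 37 °C, then 30 min room temperature · Measured by – Fluo-8 intracellular calcium dye fluorescence, real-time kinetic reads · Benchmarks – vehicle and agonist controls · Replicates – singlicate, one well per test compound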
V1aR counter – V1a receptor agonism, counter-screen for OXTR agonists; P37288; CHO-V1R cells, Fluo-8 calcium fluorescence, agonist mode; 0% DMSO, 100% 3 nM vasopressin; activation, % at 3 µM; 320,000 tested, 0.25% active; AID 2797;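 active = activation above the mean activation of all tested compounds plus 3 SD, per screening run, cut at about 20% in these data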;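 note: signal is peak over basal fluorescence ratio across a 100 second FLIPR read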
Target sequence (P37288 whole entry, looked up): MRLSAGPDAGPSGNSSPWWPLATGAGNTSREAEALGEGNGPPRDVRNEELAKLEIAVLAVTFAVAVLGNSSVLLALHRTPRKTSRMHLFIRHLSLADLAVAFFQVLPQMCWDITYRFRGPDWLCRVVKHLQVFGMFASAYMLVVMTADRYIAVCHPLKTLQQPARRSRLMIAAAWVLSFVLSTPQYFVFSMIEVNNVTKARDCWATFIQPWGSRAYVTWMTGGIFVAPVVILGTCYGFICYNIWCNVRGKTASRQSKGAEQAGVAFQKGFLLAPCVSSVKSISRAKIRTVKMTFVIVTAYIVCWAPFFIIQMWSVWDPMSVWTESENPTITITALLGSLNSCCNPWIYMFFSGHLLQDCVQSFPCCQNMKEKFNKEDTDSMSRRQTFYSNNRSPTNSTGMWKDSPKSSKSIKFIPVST
TAAR1 agonist – agonists of human TAAR1; Q96RJ0; activation, % at 3 µM; CHO RD-HGA16 TAAR1, Fluo-8 calcium fluorescence; vehicle wells 0%, saturating PEA agonist 100%; 360,000 tested, 0.99% active; AID 624467;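 active = activation above the mean activation of all test compounds in the run plus 3 SD, cut at about 38% in these data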
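Test system: RD-HGA16 (CHO) cells co-expressing Gα16 and hTAAR1; dosing: one-point dosing at 3 µM (nominal); timing: 17-24 h seeding, 75 min 37 °C dye, 30 min RT; signal: kinetic Fluo-8 calcium fluorescence; read-out basis: % activation relative to PEA EC100 response; controls: DMSO and PEA EC100; replicates: n 1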
nonsel antag count – counter-screen for TAAR1 antagonists: nonselective antagonists; shares compounds with TAAR1 antagonist; counterscreen cell line, calcium fluorescence, antagonist mode; inhibition, % at 3 µM; 2,400 tested, 77% active; AID 651780; in the data active = inhibition above about 22%;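 note: CHO-Ga16 host cells stimulated with ATP at an EC80 level; 0% = agonist EC80 plus vehicle and 100% = vehicle without agonist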
TAAR1 antag conf – human TAAR1 antagonism, confirmed; AID 651785; shares compounds with TAAR1 antagonist; TAAR1-expressing cells, fluorescence antagonist read-out; 2,400 tested, 40% active; inhibition, % at 3 µM; in the data active = inhibition above about 49%;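 note: CHO-Ga16 host cells challenged with agonist PEA near its EC80; 0% = agonist at EC80 plus vehicle and 100% = vehicle with no agonist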
Ga16 ag counter – nonselective Ga16 agonism, counter-screen. shares compounds with TAAR1 antagonist. Ga16-expressing cells, calcium fluorescence, agonist counterscreen. activation, % at 3 µM. 2,400 tested, 18% active. AID 651953; in the data active = activation above about 12%;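 note: 0% = vehicle wells and 100% = saturating stimulus response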
TAAR1 ag count – TAAR1 agonism, antagonist counter-screen. hTAAR1 cell line, fluorescence activation, agonist mode. shares compounds with TAAR1 antagonist. AID 651955. 2,400 tested, 2% active. activation, % at 3 µM; in the data active = activation above about 37%;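 note: CHO cells stably expressing TAAR1 with calcium dye readout; 0% = DMSO vehicle and 100% = full agonist response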
Starred values were filed as active, the others as inactive.

For O=C(COc1ccccc1N1C(=O)C2C3C=CC(C3)C2C1=O)c1ccccc1 (stereo not given) the results were OXTR potentiator -3.2, OXTR ag -1.1, TAAR1 antagonist -16.4, V1aR counter -0.9 and TAAR1 agonist 2.8.
COc1ccc2c(c1)C(SCC(=O)NCCc1ccc(Cl)cc1)CC(C)(C)O2 (stereo not given) was read as OXTR potentiator -6.2, OXTR ag -2.7, TAAR1 antagonist 62.1*, V1aR counter -0.3, TAAR1 agonist 6.0, nonsel antag count 18.4, TAAR1 antag conf 43.3, Ga16 ag counter 6.0 and TAAR1 ag count 34.6.
`Cc1cc(=O)oc2c3c(cc(OCC(=O)NCc4ccccc4)c12)OC(C)(C)CC3` gave OXTR potentiator -0.1, OXTR ag -0.7, TAAR1 antagonist 68.0*, V1aR counter -0.5, TAAR1 agonist 2.7, nonsel antag count 24.1*, TAAR1 antag conf 33.5, Ga16 ag counter 2.3 and TAAR1 ag count 0.5.
`N=c1sccn1CC(=O)Nc1cccc(Oc2ccccc2)c1` gave OXTR potentiator -13.9, OXTR ag 7.9, TAAR1 antagonist 2.8, V1aR counter 10.1 and TAAR1 agonist 27.1.
For COc1ccc(S(=O)(=O)Nc2ccccc2C(=O)Nc2nc(-c3ccc(F)cc3)cs2)cc1OC the results were OXTR potentiator -16.1, OXTR ag 16.1, TAAR1 antagonist 90.5*, V1aR counter 10.7, TAAR1 agonist 9.3, nonsel antag count 51.8*, TAAR1 antag conf 61.2*, Ga16 ag counter 9.3 and TAAR1 ag count 4.5.
NS(=O)(=O)c1ccc(CCNC(=O)c2cc(-c3ccccc3)nc3ccccc23)cc1 was read as OXTR potentiator -1.8, OXTR ag -0.2, TAAR1 antagonist 45.2, V1aR counter -0.7 and TAAR1 agonist 6.9.
`COc1ccc(C2=NOC(Cn3nc(C(=O)NCc4ccc(OC(F)(F)F)cc4)cc3-c3ccccc3)C2)cc1` (stereo not given) gave OXTR potentiator -4.8, OXTR ag -0.1, TAAR1 antagonist 23.9, V1aR counter -0.2 and TAAR1 agonist 2.3.
CC(=O)Nc1ccc(NC(=O)Nc2ccc3c(c2)N(C)C(=O)CS3)cc1 was read as OXTR potentiator -0.9, OXTR ag -0.1, TAAR1 antagonist 11.0, V1aR counter 0.8 and TAAR1 agonist 2.0.
For COC(=O)c1c(C(=O)OC)c(-c2ccccc2)n2c1CS(=O)(=O)C2 the results were OXTR potentiator -8.0, OXTR ag 0.5, TAAR1 antagonist 6.9, V1aR counter -0.1 and TAAR1 agonist 0.1.
CC(C)C(=O)NC(=S)Nc1ccccc1N1CCN(C(=O)c2ccccc2)CC1 was read as OXTR potentiator -17.9, OXTR ag -0.1, TAAR1 antagonist 77.9*, V1aR counter 1.5, TAAR1 agonist 18.5, nonsel antag count 38.4*, TAAR1 antag conf 59.6*, Ga16 ag counter 13.9* and TAAR1 ag count 16.6.
COc1ccc(C(=O)NCC2OCCc3ccccc32)cc1 (stereo not given) was read as OXTR potentiator -2.3, OXTR ag -0.5, TAAR1 antagonist -7.0, V1aR counter 0.9 and TAAR1 agonist 2.1.
`CCOC(=O)C1CCCN(C(=O)Cc2ccc(C)cc2)C1` (stereo not given) gave OXTR potentiator -11.2, OXTR ag -1.6, TAAR1 antagonist 9.9, V1aR counter 0.1 and TAAR1 agonist 4.6.
Screening CN(CC(=O)Nc1cccc(F)c1)C(=O)c1cn(-c2ccccc2)nc1-c1cccs1 returned OXTR potentiator -16.1, OXTR ag 3.1, TAAR1 antagonist 65.0*, V1aR counter 3.4, TAAR1 agonist 7.6, nonsel antag count 32.0*, TAAR1 antag conf 40.5, Ga16 ag counter 6.9 and TAAR1 ag count 6.3.
`Cc1cccc(C(=O)Oc2ccc(/C=N/NC(=O)c3ccccc3O)cc2)c1` gave OXTR potentiator -11.2, OXTR ag 7.3, TAAR1 antagonist 68.3*, V1aR counter 6.9, TAAR1 agonist 7.1, nonsel antag count 49.2*, TAAR1 antag conf 57.7*, Ga16 ag counter 7.7 and TAAR1 ag count 3.6.
CCC(C)Sc1nnc(CNC(=O)C23CC4CC(CC(C4)C2)C3)n1C1CCCCC1 (stereo not given) was read as OXTR potentiator -1.4, OXTR ag -2.6, TAAR1 antagonist -30.7, V1aR counter -1.8 and TAAR1 agonist 8.0.
`O=C(NCC(=O)N(Cc1ccccc1)C(C(=O)NCC1CCCO1)c1ccccc1)c1ccco1` (stereo not given) gave OXTR potentiator -8.8, OXTR ag 6.6, TAAR1 antagonist 53.4*, V1aR counter 5.2, TAAR1 agonist 18.9, nonsel antag count 19.6, TAAR1 antag conf 45.5, Ga16 ag counter 10.2 and TAAR1 ag count 9.6.
For Cc1ccc(C(C(=O)NCC2CCCO2)N(Cc2ccccc2)C(=O)c2ccc(-c3ccccc3)[nH]2)o1 (stereo not given) the results were OXTR potentiator -10.2, OXTR ag -0.7, TAAR1 antagonist 67.0*, V1aR counter -0.7, TAAR1 agonist 9.0, nonsel antag count 30.7*, TAAR1 antag conf 42.2, Ga16 ag counter 8.1 and TAAR1 ag count 13.5.
For O=C1c2ccccc2-c2nc3ccccc3cc21 the results were OXTR potentiator 1.7, OXTR ag -2.1, TAAR1 antagonist -11.0, V1aR counter -0.9 and TAAR1 agonist 2.5.
`COc1ccccc1CN(Cc1nc2ccccc2c(=O)[nH]1)S(=O)(=O)c1ccc2ccccc2c1` gave OXTR potentiator -15.7, OXTR ag -0.2, TAAR1 antagonist 70.3*, V1aR counter 1.8, TAAR1 agonist 7.3, nonsel antag count 25.5*, TAAR1 antag conf 55.7*, Ga16 ag counter 7.4 and TAAR1 ag count 9.6.
For COC(=O)c1cc2ccccn2c2c(C(=O)OC)c(C(=O)OC)cc1-2 the results were OXTR potentiator -4.6, OXTR ag -0.7, TAAR1 antagonist 62.0*, V1aR counter -1.1, TAAR1 agonist 21.5, nonsel antag count 27.6*, TAAR1 antag conf 49.0*, Ga16 ag counter 9.3 and TAAR1 ag count 11.3.
Screening CCCN(CCC)S(=O)(=O)c1ccc(C(=O)OCCN2C(=O)c3cccc4c(N5CCOCC5)ccc(c34)C2=O)cc1 returned OXTR potentiator -8.6, OXTR ag 0.6 and V1aR counter 0.8.
`COc1cc(/C=N/NC(=O)c2cc(-c3c(C)nn(-c4ccccc4)c3C)n[nH]2)ccc1O` gave OXTR potentiator -6.8, OXTR ag -0.2, TAAR1 antagonist 54.2*, V1aR counter 1.5, TAAR1 agonist 6.7, nonsel antag count 27.5*, TAAR1 antag conf 40.8, Ga16 ag counter 6.2 and TAAR1 ag count 5.6.
`O=C(CSc1ccccn1)Nc1cccc(NC(=O)CSc2ccccn2)n1` gave OXTR potentiator -13.9, OXTR ag 2.8, TAAR1 antagonist 59.9*, V1aR counter -0.3, TAAR1 agonist 30.9, nonsel antag count 33.6*, TAAR1 antag conf 46.3, Ga16 ag counter 14.1* and TAAR1 ag count 12.4.
